In ChEMBL document CHEMBL1667725, “Tuberatolides, potent FXR antagonists from the Korean marine tunicate Botryllus tuberatus” (J Nat Prod, 2011):
Calls of active or inactive are those of the source. The calls are words filed in the database; no cut-off is given here.

Experiments:
Bile acid receptor = target: T1, Bile acid receptor (Homo sapiens, UniProt Q96RI1); assay: Antagonist activity at human FXR expressed in CV-1 cells assessed as inhibition of CDCA-induced transactivation after 24 hrs by luciferase reporter gene assay; format: functional, cell-based
T1 sequence (Q96RI1 whole entry): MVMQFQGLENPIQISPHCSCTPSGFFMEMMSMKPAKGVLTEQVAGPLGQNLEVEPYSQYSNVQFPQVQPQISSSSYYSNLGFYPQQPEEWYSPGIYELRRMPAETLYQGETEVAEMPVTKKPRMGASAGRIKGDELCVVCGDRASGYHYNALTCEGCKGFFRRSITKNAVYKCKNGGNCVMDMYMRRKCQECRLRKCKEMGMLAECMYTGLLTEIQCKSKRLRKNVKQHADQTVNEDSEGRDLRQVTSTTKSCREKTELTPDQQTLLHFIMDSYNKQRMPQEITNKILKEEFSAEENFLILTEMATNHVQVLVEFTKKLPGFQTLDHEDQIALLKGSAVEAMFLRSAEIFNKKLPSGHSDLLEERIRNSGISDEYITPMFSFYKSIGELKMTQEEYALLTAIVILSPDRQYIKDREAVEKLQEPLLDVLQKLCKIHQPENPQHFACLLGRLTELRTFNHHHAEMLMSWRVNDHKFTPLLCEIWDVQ
How it was run: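 CV-1 cells in DMEM with 10% resin-charcoal-stripped FBS, 24 h at 37 °C, 5% CO2, then transiently co-transfected with pCMX-hFXR, CMXβ-GAL and Tk(EcRE)6-LUC. After 24 h, compounds were co-treated with 50 µM CDCA; harvest at 24 h. Luciferase normalized to β-galactosidase. Transfections in triplicate; experiments repeated more than three times.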

[1] = target: T2, Glucocorticoid receptor (Homo sapiens) (UniProt P04150); assay: Effect on human Gal4-fused GR at 10 uM by luciferase reporter gene assay
T2 sequence (whole entry): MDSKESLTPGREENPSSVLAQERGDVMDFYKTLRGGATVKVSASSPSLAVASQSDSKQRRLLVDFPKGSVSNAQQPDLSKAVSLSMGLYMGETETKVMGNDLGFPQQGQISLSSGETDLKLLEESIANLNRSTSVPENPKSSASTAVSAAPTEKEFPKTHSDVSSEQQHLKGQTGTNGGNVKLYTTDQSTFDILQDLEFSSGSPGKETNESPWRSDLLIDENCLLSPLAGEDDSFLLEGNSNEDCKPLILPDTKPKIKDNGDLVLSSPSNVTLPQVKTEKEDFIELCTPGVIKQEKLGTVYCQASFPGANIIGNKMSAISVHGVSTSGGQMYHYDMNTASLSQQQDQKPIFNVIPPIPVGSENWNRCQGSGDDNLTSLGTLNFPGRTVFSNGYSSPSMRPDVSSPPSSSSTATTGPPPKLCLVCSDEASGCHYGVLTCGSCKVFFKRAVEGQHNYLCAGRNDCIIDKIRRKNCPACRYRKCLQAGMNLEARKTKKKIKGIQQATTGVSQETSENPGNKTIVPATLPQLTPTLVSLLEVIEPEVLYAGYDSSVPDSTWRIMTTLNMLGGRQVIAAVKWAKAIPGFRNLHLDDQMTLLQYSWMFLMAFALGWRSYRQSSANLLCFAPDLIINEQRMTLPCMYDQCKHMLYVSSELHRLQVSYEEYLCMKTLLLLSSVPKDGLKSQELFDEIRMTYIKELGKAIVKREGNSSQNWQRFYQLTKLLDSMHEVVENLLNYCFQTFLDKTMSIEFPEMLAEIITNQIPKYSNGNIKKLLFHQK

[2] = target: T3, Progesterone receptor (Homo sapiens) (UniProt P06401); assay: Effect on human Gal4-fused PR at 10 uM by luciferase reporter gene assay
T3 sequence (whole entry): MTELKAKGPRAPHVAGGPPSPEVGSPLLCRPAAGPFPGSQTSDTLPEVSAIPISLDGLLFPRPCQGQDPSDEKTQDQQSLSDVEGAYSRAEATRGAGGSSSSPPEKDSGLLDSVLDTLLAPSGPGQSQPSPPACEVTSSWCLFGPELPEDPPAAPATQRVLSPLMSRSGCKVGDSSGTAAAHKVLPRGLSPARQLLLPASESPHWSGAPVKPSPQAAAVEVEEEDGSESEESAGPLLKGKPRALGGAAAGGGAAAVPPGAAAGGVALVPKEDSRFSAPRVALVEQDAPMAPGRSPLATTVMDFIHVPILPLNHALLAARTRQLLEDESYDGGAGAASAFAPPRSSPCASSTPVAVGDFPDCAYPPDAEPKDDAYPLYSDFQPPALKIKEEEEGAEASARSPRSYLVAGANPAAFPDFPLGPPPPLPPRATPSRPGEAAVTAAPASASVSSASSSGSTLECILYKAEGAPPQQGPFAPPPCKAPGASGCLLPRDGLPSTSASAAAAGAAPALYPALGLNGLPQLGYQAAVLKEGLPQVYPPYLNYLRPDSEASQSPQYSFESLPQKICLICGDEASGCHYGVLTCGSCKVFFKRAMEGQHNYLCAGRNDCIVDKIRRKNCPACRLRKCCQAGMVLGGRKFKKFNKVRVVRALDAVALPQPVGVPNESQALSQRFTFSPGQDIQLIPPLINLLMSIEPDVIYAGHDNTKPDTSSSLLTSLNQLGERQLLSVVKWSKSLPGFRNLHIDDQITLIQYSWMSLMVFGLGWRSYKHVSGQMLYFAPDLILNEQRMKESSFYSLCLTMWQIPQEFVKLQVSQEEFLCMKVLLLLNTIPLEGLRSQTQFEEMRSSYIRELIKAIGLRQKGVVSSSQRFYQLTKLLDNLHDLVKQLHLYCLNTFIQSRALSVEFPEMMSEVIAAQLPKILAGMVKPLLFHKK

[3] = target: T4, Estrogen receptor (Homo sapiens) (UniProt P03372); assay: Effect on human Gal4-fused ERalpha at 10 uM by luciferase reporter gene assay
T4 sequence (whole entry): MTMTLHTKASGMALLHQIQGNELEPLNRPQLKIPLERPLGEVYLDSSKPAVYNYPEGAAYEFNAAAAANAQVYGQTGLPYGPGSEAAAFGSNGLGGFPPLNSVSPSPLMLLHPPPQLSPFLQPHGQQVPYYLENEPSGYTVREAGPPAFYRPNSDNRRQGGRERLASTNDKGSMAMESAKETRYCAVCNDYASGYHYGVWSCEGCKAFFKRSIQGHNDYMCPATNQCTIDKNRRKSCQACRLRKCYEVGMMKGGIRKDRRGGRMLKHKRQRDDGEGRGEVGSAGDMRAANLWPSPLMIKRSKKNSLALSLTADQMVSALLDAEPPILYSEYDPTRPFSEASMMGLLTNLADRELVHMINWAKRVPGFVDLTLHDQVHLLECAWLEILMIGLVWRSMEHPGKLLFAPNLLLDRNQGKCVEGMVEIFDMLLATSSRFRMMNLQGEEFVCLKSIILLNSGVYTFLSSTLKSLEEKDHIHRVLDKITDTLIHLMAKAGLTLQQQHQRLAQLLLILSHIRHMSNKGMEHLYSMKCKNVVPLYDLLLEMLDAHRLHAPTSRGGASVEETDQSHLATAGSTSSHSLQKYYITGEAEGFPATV

Row | Structure (SMILES) | IC50 (Bile acid receptor) | Activity [1] | Activity [2] | Activity [3]
1 | CC(C)=CCCC1=C[C@@H](C/C(C)=C/CC[C@]2(C)C=Cc3cc(O)cc(C)c3O2)OC1=O [2'-EPI-TUBERATOLIDE B] | 2.5 µM | inactive | inactive | inactive
2 | CC(C)=CCC/C(=C/CC/C(C)=C/CC[C@]1(C)C=Cc2cc(O)cc(C)c2O1)C(=O)O [(R)-SARGACHROMENOL] | 9 µM | inactive | inactive | inactive
3 | CC(C)=CCC/C(=C/CC/C(C)=C/CC[C@@]1(C)C=Cc2cc(O)cc(C)c2O1)C(=O)O [(S)-SARGACHROMENOL] | 17 µM | inactive | inactive | inactive
4 | CC(=O)CC/C=C(\C)C[C@@H]1C=C(CCC=C(C)C)C(=O)O1 [TUBERATOLIDE A] | 3.9 µM | inactive | inactive | inactive
5 | CC(C)=CCCC1=C[C@@H](C/C(C)=C/CC[C@@]2(C)C=Cc3cc(O)cc(C)c3O2)OC1=O [TUBERATOLIDE B] | 1.5 µM | inactive | inactive | inactive
6 | CC(C)=CCCC1=C[C@@H](C/C(C)=C/CC/C(C)=C/CC2=CC(=O)C=C(C)C2=O)OC1=O [YEZOQUINOLIDE] | 5.9 µM | inactive | inactive | inactive
